In paper PMC10436028 (RSC Advances, 2023):

How the values were obtained:
Type in all cases: cell-based
[1] = test system: A-375 cell line; experiment: MTT assay, melanoma A-375 cell line; details: Homo sapiens, A-375, 48 h, read-out: IC50 against A-375
In short: (§1)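 Test compound dissolved in PBS with 0.5% DMSO and diluted in the same solvent. Cells were grown in DMEM with 10% FBS and 1% penicillin-streptomycin at 37 °C, 5% CO2. They were trypsinised, seeded and held 48 h, then given fresh medium. Exposure was 15.62–500 μM for 48 h. MTT (0.5 mg.mL−1) ran 4 h, formazan was dissolved in DMSO, and A570 read. Six vehicle wells per plate served as control. Viability was computed, in triplicate, as mean ± SD.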

[2] = test system: MCF-7 cell line; experiment: MTT assay, breast cancer MCF-7 cell line; details: Homo sapiens, MCF7, 48 h, read-out: IC50 against MCF-7
In short: as §1

[3] = test system: HEK-293 cell line; experiment: MTT toxicity assay, normal cell line HEK-293; details: Homo sapiens, HEK293, 48 h, read-out: IC50 against HEK-293
In short: as §1

IC50 [1] [µM]	IC50 [2] [µM]	SMILES	IC50 [3] [µM]
> 500	> 500	Cn1c(=O)c2c(nc(N3CCN(Cc4cn(Cc5ccccc5)nn4)CC3)n2C)n(C)c1=O [Compound 12a, 8-(4-((1-Benzyl-1H-1,2,3-triazol-4-yl)methyl)piperazin-1-yl)-1,3,7-trimethyl-3,7-dihydro-1H-purine-2,6-dione]	> 500
> 500	> 500	Cn1c(=O)c2c(nc(N3CCN(Cc4cn(CCCCCN5C(=O)c6ccccc6C5=O)nn4)CC3)n2C)n(C)c1=O [Compound 12l, 8-(4-((1-(5-(1,3-Dioxoisoindolin-2-yl)pentyl)-1H-1,2,3-triazol-4-yl)methyl)piperazin-1-yl)-1,3,7-trimethyl-3,7-dihydro-1H-purine-2,6-dione]	> 500
371 ± 2.5	260 ± 2.2	CCCCCCn1cc(CN2CCN(c3nc4c(c(=O)n(C)c(=O)n4C)n3C)CC2)nn1 [Compound 12i, 8-(4-((1-Hexyl-1H-1,2,3-triazol-4-yl)methyl)piperazin-1-yl)-1,3,7-trimethyl-3,7-dihydro-1H-purine-2,6-dione]	371 ± 2.3
> 500	> 500	Cn1c(=O)c2c(nc(N3CCN(Cc4cn(CC(=O)OCc5ccccc5)nn4)CC3)n2C)n(C)c1=O [Compound 12b, Benzyl 2-(4-((4-(1,3,7-trimethyl-2,6-dioxo-2,3,6,7-tetrahydro-1H-purin-8-yl)piperazin-1-yl)methyl)-1H-1,2,3-triazol-1-yl)acetate]	> 500
> 500	> 500	Cn1c(=O)c2c(nc(N3CCN(Cc4cn(CCCCN5C(=O)c6ccccc6S5(=O)=O)nn4)CC3)n2C)n(C)c1=O [Compound 12m, 8-(4-((1-(4-(1,1-Dioxido-3-oxobenzo[d]isothiazol-2(3H)-yl)butyl)-1H-1,2,3-triazol-4-yl)methyl)piperazin-1-yl)-1,3,7-trimethyl-3,7-dihydro-1H-purine-2,6-dione]	> 500
> 500	> 500	Cn1c(=O)c2c(nc(N3CCN(Cc4cn(CCCc5ccccc5)nn4)CC3)n2C)n(C)c1=O [Compound 12d, 1,3,7-Trimethyl-8-(4-((1-(3-phenylpropyl)-1H-1,2,3-triazol-4-yl)methyl)piperazin-1-yl)-3,7-dihydro-1H-purine-2,6-dione]	> 500
> 500	> 500	Cn1c(=O)c2c(nc(N3CCN(Cc4cn(CCCN5C(=O)c6ccccc6S5(=O)=O)nn4)CC3)n2C)n(C)c1=O [Compound 12n, 8-(4-((1-(3-(1,1-Dioxido-3-oxobenzo[d]isothiazol-2(3H)-yl)propyl)-1H-1,2,3-triazol-4-yl)methyl)piperazin-1-yl)-1,3,7-trimethyl-3,7-dihydro-1H-purine-2,6-dione]	> 500
> 500	> 500	CCOC(=O)CCCn1cc(CN2CCN(c3nc4c(c(=O)n(C)c(=O)n4C)n3C)CC2)nn1 [Compound 12g, Ethyl 4-(4-((4-(1,3,7-trimethyl-2,6-dioxo-2,3,6,7-tetrahydro-1H-purin-8-yl)piperazin-1-yl)methyl)-1H-1,2,3-triazol-1-yl)butanoate]	> 500
> 500	> 500	Cn1c(=O)c2c(nc(N3CCN(Cc4cn(C(c5ccccc5)c5ccccc5)nn4)CC3)n2C)n(C)c1=O [Compound 12c, 8-(4-((1-Benzhydryl-1H-1,2,3-triazol-4-yl)methyl)piperazin-1-yl)-1,3,7-trimethyl-3,7-dihydro-1H-purine-2,6-dione]	> 500
> 500	> 500	Cn1c(=O)c2c(nc(N3CCN(Cc4cn(CCCCCN5C(=O)c6ccccc6S5(=O)=O)nn4)CC3)n2C)n(C)c1=O [Compound 12o, 8-(4-((1-(5-(1,1-Dioxido-3-oxobenzo[d]isothiazol-2(3H)-yl)pentyl)-1H-1,2,3-triazol-4-yl)methyl)piperazin-1-yl)-1,3,7-trimethyl-3,7-dihydro-1H-purine-2,6-dione]	> 500
> 500	> 500	Cc1ccc(Cn2cc(CN3CCN(c4nc5c(c(=O)n(C)c(=O)n5C)n4C)CC3)nn2)cc1 [Compound 12f, 1,3,7-Trimethyl-8-(4-((1-(4-methylbenzyl)-1H-1,2,3-triazol-4-yl)methyl)piperazin-1-yl)-3,7-dihydro-1H-purine-2,6-dione]	> 500
323 ± 2.6	245 ± 2.3	CCCCCCCCn1cc(CN2CCN(c3nc4c(c(=O)n(C)c(=O)n4C)n3C)CC2)nn1 [Compound 12j, 1,3,7-Trimethyl-8-(4-((1-octyl-1H-1,2,3-triazol-4-yl)methyl)piperazin-1-yl)-3,7-dihydro-1H-purine-2,6-dione]	418 ± 2.4
498 ± 2	306 ± 1.8	CCCCCCCn1cc(CN2CCN(c3nc4c(c(=O)n(C)c(=O)n4C)n3C)CC2)nn1 [Compound 12h, 8-(4-((1-Heptyl-1H-1,2,3-triazol-4-yl)methyl)piperazin-1-yl)-1,3,7-trimethyl-3,7-dihydro-1H-purine-2,6-dione]	> 500
> 500	> 500	Cn1c(=O)c2c(nc(N3CCN(Cc4cn(CCc5ccccc5)nn4)CC3)n2C)n(C)c1=O [Compound 12e, 1,3,7-Trimethyl-8-(4-((1-phenethyl-1H-1,2,3-triazol-4-yl)methyl)piperazin-1-yl)-3,7-dihydro-1H-purine-2,6-dione]	> 500
367 ± 3.4	175 ± 3.2	CCCCCCCCCCn1cc(CN2CCN(c3nc4c(c(=O)n(C)c(=O)n4C)n3C)CC2)nn1 [Compound 12k, 8-(4-((1-Decyl-1H-1,2,3-triazol-4-yl)methyl)piperazin-1-yl)-1,3,7-trimethyl-3,7-dihydro-1H-purine-2,6-dione]	> 500
418 ± 2	343 ± 3.6	CN(Cc1cnc2nc(N)nc(N)c2n1)c1ccc(C(=O)N[C@@H](CCC(=O)O)C(=O)O)cc1 [MTX, methotrexate, reference compound]	199 ± 2.4
